Measured values: ChEMBL document CHEMBL4261538, “Synthesis and molecular docking studies of xanthone attached amino acids as potential antimicrobial and anti-inflammatory agents” (Medchemcomm, 2017)
Converted amounts (≈) assume the structure as drawn. The source made the active and inactive calls. The calls are words filed in the database; no cut-off is given here.

Columns and labels:
[1] = system: Staphylococcus aureus; test: Antibacterial activity against Staphylococcus aureus at 75 ug/ml incubated for 24 hrs by agar well diffusion method; format: functional; conditions: for zone of inhibition at 75 µg/mL: read-out: DIZ
In short: (§1)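 Bacteria grown in nutrient broth at 37 °C for 24 h, then subcultured at room temperature. Compounds dissolved in DMSO at 5 mg mL⁻¹ and 5–20 µL added to 6 mm wells, giving 25, 50, 75, 100 µg per well. Gentamicin was the positive control and DMSO the negative control. Plates held at 37 °C for 24 h, then inhibition zone diameter (mm) measured. Values are means of three determinations.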

[2] = system: Klebsiella pneumoniae; test: Antibacterial activity against Klebsiella pneumoniae at 25 ug/ml incubated for 24 hrs by agar well diffusion method; format: functional; in short: as §1
[3] = system: Bacillus subtilis; test: Antibacterial activity against Bacillus subtilis incubated for 24 hrs by microdilution method; format: functional
[4] = system: Klebsiella pneumoniae; test: Antibacterial activity against Klebsiella pneumoniae incubated for 24 hrs by microdilution method; format: functional
[5] = system: Klebsiella pneumoniae; test: Antibacterial activity against Klebsiella pneumoniae at 50 ug/ml incubated for 24 hrs by agar well diffusion method; format: functional; in short: as §1
[6] = system: Bacillus subtilis; test: Antibacterial activity against Bacillus subtilis at 100 ug/ml incubated for 24 hrs by agar well diffusion method; format: functional; conditions: for zone of inhibition at 100 µg/mL: read-out: DIZ; in short: as §1
[7] = system: Escherichia coli; test: Antibacterial activity against Escherichia coli incubated for 24 hrs by microdilution method; format: functional
[8] = system: Bacillus subtilis; test: Antibacterial activity against Bacillus subtilis at 75 ug/ml incubated for 24 hrs by agar well diffusion method; format: functional; conditions: for zone of inhibition at 75 µg/mL: read-out: DIZ; in short: as §1
[9] = system: Staphylococcus aureus; test: Antibacterial activity against Staphylococcus aureus at 25 ug/ml incubated for 24 hrs by agar well diffusion method; format: functional; conditions: for zone of inhibition at 25 µg/mL: read-out: DIZ; in short: as §1
[10] = system: Bacillus subtilis; test: Antibacterial activity against Bacillus subtilis at 25 ug/ml incubated for 24 hrs by agar well diffusion method; format: functional; in short: as §1
[11] = system: Escherichia coli; test: Antibacterial activity against Escherichia coli at 25 ug/ml incubated for 24 hrs by agar well diffusion method; format: functional; conditions: for zone of inhibition at 25 µg/mL: read-out: DIZ; in short: as §1
[12] = system: Staphylococcus aureus; test: Antibacterial activity against Staphylococcus aureus incubated for 24 hrs by microdilution method; format: functional
[13] = system: Escherichia coli; test: Antibacterial activity against Escherichia coli at 50 ug/ml incubated for 24 hrs by agar well diffusion method; format: functional; conditions: for zone of inhibition at 50 µg/mL: read-out: DIZ; in short: as §1
[14] = system: Klebsiella pneumoniae; test: Antibacterial activity against Klebsiella pneumoniae at 75 ug/ml incubated for 24 hrs by agar well diffusion method; format: functional; in short: as §1
[15] = system: Staphylococcus aureus; test: Antibacterial activity against Staphylococcus aureus at 50 ug/ml incubated for 24 hrs by agar well diffusion method; format: functional; conditions: for zone of inhibition at 50 µg/mL: read-out: DIZ; in short: as §1
[16] = system: Klebsiella pneumoniae; test: Antibacterial activity against Klebsiella pneumoniae at 100 ug/ml incubated for 24 hrs by agar well diffusion method; format: functional; in short: as §1
[17] = system: Bacillus subtilis; test: Antibacterial activity against Bacillus subtilis at 50 ug/ml incubated for 24 hrs by agar well diffusion method; format: functional; in short: as §1
[18] = system: Escherichia coli; test: Antibacterial activity against Escherichia coli at 75 ug/ml incubated for 24 hrs by agar well diffusion method; format: functional; conditions: for zone of inhibition at 75 µg/mL: read-out: DIZ; in short: as §1
[19] = system: Staphylococcus aureus; test: Antibacterial activity against Staphylococcus aureus at 100 ug/ml incubated for 24 hrs by agar well diffusion method; format: functional; conditions: for zone of inhibition at 100 µg/mL: read-out: DIZ; in short: as §1
[20] = system: Escherichia coli; test: Antibacterial activity against Escherichia coli at 100 ug/ml incubated for 24 hrs by agar well diffusion method; format: functional; conditions: for zone of inhibition at 100 µg/mL: read-out: DIZ; in short: as §1
[21] = system: Candida albicans; test: Antifungal activity against Candida albicans at 25 ug/ml incubated for 48 hrs by agar well diffusion method; format: functional
In short: (§2)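 Compounds dissolved in DMSO at 5 mg mL⁻¹ and 5–20 µL added to 6 mm wells, giving 25, 50, 75, 100 µg per well. Bavistin was the positive control and DMSO the negative control. Plates incubated at 28 °C for 48 h, then inhibition zone diameter (mm) measured. Values are means of three determinations.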

[22] = system: Fusarium oxysporum; test: Antifungal activity against Fusarium oxysporum at 25 ug/ml incubated for 48 hrs by agar well diffusion method; format: functional; in short: as §2
[23] = system: Candida albicans; test: Antifungal activity against Candida albicans at 75 ug/ml incubated for 48 hrs by agar well diffusion method; format: functional; conditions: read-out: DIZ; in short: as §2
[24] = system: Candida albicans; test: Antifungal activity against Candida albicans at 100 ug/ml incubated for 48 hrs by agar well diffusion method; format: functional; conditions: read-out: DIZ; in short: as §2
[25] = system: Aspergillus niger; test: Antifungal activity against Aspergillus niger at 50 ug/ml incubated for 48 hrs by agar well diffusion method; format: functional; conditions: read-out: DIZ; in short: as §2
[26] = system: Fusarium oxysporum; test: Antifungal activity against Fusarium oxysporum at 75 ug/ml incubated for 48 hrs by agar well diffusion method; format: functional; conditions: read-out: DIZ; in short: as §2
[27] = system: Aspergillus niger; test: Antifungal activity against Aspergillus niger at 100 ug/ml incubated for 48 hrs by agar well diffusion method; format: functional; conditions: read-out: DIZ; in short: as §2
[28] = system: Fusarium oxysporum; test: Antifungal activity against Fusarium oxysporum at 50 ug/ml incubated for 48 hrs by agar well diffusion method; format: functional; in short: as §2
[29] = system: Fusarium oxysporum; test: Antifungal activity against Fusarium oxysporum at 100 ug/ml incubated for 48 hrs by agar well diffusion method; format: functional; conditions: read-out: DIZ; in short: as §2
[30] = system: Aspergillus niger; test: Antifungal activity against Aspergillus niger at 75 ug/ml incubated for 48 hrs by agar well diffusion method; format: functional; conditions: read-out: DIZ; in short: as §2
[31] = system: Erythrocyte; test: Anti-inflammatory activity in human RBC assessed as inhibition of hypotonic solution-induced hemolysis after 10 mins by spectrophotometric method; format: functional, cell-based
In short: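 Human blood (heparinized) washed with 0.9% saline, packed cells made into a 40% v/v stock in isotonic phosphate buffer (154 mM NaCl, 10 mM sodium phosphate, pH 7.4). Stock RBC mixed with hypotonic buffer (50 mM NaCl, 10 mM phosphate, pH 7.4) plus sample at 20–100 µg mL⁻¹.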

[32] = system: Aspergillus niger; test: Antifungal activity against Aspergillus niger at 25 ug/ml incubated for 48 hrs by agar well diffusion method; format: functional; conditions: read-out: DIZ; in short: as §2
[33] = system: Candida albicans; test: Antifungal activity against Candida albicans at 50 ug/ml incubated for 48 hrs by agar well diffusion method; format: functional; in short: as §2

GENTAMICIN
inhibition zone (IZ) [1]: 29 mm | inhibition zone (IZ) [2]: 19 mm | MIC [3]: 28 µg/mL | MIC [4]: 26 µg/mL | inhibition zone (IZ) [5]: 24 mm | inhibition zone (IZ) [6]: 33 mm | MIC [7]: 26 µg/mL | inhibition zone (IZ) [8]: 28 mm | inhibition zone (IZ) [9]: 17 mm | inhibition zone (IZ) [10]: 21 mm | inhibition zone (IZ) [11]: 18 mm | MIC [12]: 26 µg/mL | inhibition zone (IZ) [13]: 24 mm | inhibition zone (IZ) [14]: 29 mm | inhibition zone (IZ) [15]: 21 mm | inhibition zone (IZ) [16]: 34 mm | inhibition zone (IZ) [17]: 24 mm | inhibition zone (IZ) [18]: 29 mm | inhibition zone (IZ) [19]: 32 mm | inhibition zone (IZ) [20]: 33 mm

O=c1c2ccccc2oc2cc(O)ccc12
zone of inhibition at 75 µg/mL [1]: 11 mm | diameter of the inhibition zone (DIZ) [2]: inactive | diameter of the inhibition zone (DIZ) [21]: inactive | diameter of the inhibition zone (DIZ) [5]: inactive | diameter of the inhibition zone (DIZ) [22]: inactive | zone of inhibition at 100 µg/mL [6]: 10 mm | zone of inhibition at 75 µg/mL [23]: 6 mm | zone of inhibition at 100 µg/mL [24]: 10 mm | zone of inhibition at 75 µg/mL [8]: 6 mm | zone of inhibition at 25 µg/mL [9]: 4 mm | diameter of the inhibition zone (DIZ) [10]: inactive | zone of inhibition at 50 µg/mL [25]: 7 mm | zone of inhibition at 25 µg/mL [11]: 3 mm | zone of inhibition at 75 µg/mL [26]: 5 mm | zone of inhibition at 50 µg/mL [13]: 7 mm | zone of inhibition at 100 µg/mL [27]: 11 mm | diameter of the inhibition zone (DIZ) [14]: inactive | zone of inhibition at 50 µg/mL [15]: 7 mm | diameter of the inhibition zone (DIZ) [16]: inactive | diameter of the inhibition zone (DIZ) [17]: inactive | diameter of the inhibition zone (DIZ) [28]: inactive | zone of inhibition at 100 µg/mL [29]: 9 mm | zone of inhibition at 75 µg/mL [18]: 11 mm | zone of inhibition at 100 µg/mL [19]: 14 mm | zone of inhibition at 75 µg/mL [30]: 9 mm | IC50 [31]: 90 µg/mL (≈ 424 µM) | zone of inhibition at 25 µg/mL [32]: 4 mm | diameter of the inhibition zone (DIZ) [33]: inactive | zone of inhibition at 100 µg/mL [20]: 13 mm

C[C@H](N)C(=O)Oc1ccc2c(=O)c3ccccc3oc2c1.Cl
zone of inhibition at 75 µg/mL [1]: 19 mm | zone of inhibition at 25 µg/mL ([2]; read-out: DIZ): 8 mm | zone of inhibition at 25 µg/mL ([21]; read-out: DIZ): 7 mm | zone of inhibition at 50 µg/mL ([5]; read-out: DIZ): 16 mm | zone of inhibition at 25 µg/mL ([22]; read-out: DIZ): 6 mm | zone of inhibition at 100 µg/mL [6]: 23 mm | zone of inhibition at 75 µg/mL [23]: 15 mm | zone of inhibition at 100 µg/mL [24]: 17 mm | zone of inhibition at 75 µg/mL [8]: 19 mm | zone of inhibition at 25 µg/mL [9]: 9 mm | zone of inhibition at 25 µg/mL ([10]; read-out: DIZ): 11 mm | zone of inhibition at 50 µg/mL [25]: 12 mm | zone of inhibition at 25 µg/mL [11]: 15 mm | zone of inhibition at 75 µg/mL [26]: 16 mm | zone of inhibition at 50 µg/mL [13]: 19 mm | zone of inhibition at 100 µg/mL [27]: 18 mm | zone of inhibition at 75 µg/mL ([14]; read-out: DIZ): 23 mm | zone of inhibition at 50 µg/mL [15]: 13 mm | zone of inhibition at 100 µg/mL ([16]; read-out: DIZ): 28 mm | zone of inhibition at 50 µg/mL ([17]; read-out: DIZ): 16 mm | zone of inhibition at 50 µg/mL ([28]; read-out: DIZ): 10 mm | zone of inhibition at 100 µg/mL [29]: 18 mm | zone of inhibition at 75 µg/mL [18]: 22 mm | zone of inhibition at 100 µg/mL [19]: 22 mm | zone of inhibition at 75 µg/mL [30]: 15 mm | IC50 [31]: 78 µg/mL | zone of inhibition at 25 µg/mL [32]: 8 mm | zone of inhibition at 50 µg/mL ([33]; read-out: DIZ): 12 mm | zone of inhibition at 100 µg/mL [20]: 26 mm
